# A selection: hits, their analogues and other compounds. The true share with any hit is near 4.1%.
# hERG rescue – hERG (human) protection from proarrhythmic block; CHO-hERG, FluxOR thallium flux, dofetilide IC70 present; Q12809; actives 0.51% (n = 310,000); activation (rescue from dofetilide block), less the hit threshold, % at 10 µM;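 active means activation above the mean of controls blocked by dofetilide plus 5 SD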;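 further: thallium influx through hERG after potassium depolarization seen as dye fluorescence rise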
# KCNK3 inh – human KCNK3 channel inhibition, primary screen; CHO-KCNK3 thallium flux, FluxOR fluorescence; stronger effect = lower value; B-score at 10 µM; actives 0.84% (n = 340,000); AID 602410;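 active means B-score under library mean minus 4 SD, starting fluorescence ratio at most library mean plus 5 SD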;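 further: more negative B-score means stronger inhibition of thallium flux through KCNK3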
# KCC2 mod – modulates chloride dependent transport by human KCC2; actives 2.2% (n = 190,000); KCC2 cells, thallium flux FluoZin-2 fluorescence; AID 1456; Q9H2X9; B-score of Tl+ flux slope (higher = more flux/activation; lower = inhibition) at 10 µM;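 active means thallium flux slope and its plate-corrected score both differing from the plate sample mean at a set confidence after two filtering rounds, in either direction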;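 further: slope of fluorescence scaled to starting intensity during 10 to 20 s after thallium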
# Target sequence (Q9H2X9 whole entry, looked up): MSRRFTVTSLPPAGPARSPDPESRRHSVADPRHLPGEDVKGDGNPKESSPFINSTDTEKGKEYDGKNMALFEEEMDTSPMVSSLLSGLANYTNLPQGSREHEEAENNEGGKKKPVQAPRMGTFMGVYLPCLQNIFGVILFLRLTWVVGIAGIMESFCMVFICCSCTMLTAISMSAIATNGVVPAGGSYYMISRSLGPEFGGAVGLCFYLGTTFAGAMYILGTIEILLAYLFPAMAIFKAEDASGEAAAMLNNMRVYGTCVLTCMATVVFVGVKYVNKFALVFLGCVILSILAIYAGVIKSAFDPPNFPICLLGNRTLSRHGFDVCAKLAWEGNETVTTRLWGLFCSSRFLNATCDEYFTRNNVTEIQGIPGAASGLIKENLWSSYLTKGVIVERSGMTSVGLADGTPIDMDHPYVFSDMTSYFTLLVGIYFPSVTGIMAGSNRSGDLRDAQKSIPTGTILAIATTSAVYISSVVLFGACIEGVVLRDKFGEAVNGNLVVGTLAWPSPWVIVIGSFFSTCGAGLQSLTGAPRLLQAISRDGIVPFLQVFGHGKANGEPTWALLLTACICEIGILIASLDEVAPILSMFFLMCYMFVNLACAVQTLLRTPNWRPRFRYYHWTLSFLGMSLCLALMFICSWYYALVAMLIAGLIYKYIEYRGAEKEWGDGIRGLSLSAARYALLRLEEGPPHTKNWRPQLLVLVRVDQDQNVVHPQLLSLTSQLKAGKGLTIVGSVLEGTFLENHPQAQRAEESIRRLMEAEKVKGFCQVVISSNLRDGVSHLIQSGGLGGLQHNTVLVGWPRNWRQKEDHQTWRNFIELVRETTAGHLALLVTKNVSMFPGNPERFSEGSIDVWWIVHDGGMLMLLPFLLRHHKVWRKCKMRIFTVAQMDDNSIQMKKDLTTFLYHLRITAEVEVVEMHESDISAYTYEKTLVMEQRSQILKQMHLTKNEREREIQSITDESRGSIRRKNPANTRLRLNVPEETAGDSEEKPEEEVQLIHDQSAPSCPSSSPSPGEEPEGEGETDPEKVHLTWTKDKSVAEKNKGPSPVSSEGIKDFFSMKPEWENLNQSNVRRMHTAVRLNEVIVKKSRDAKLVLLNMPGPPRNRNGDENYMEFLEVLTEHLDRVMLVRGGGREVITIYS
# KCNQ1 inh – blocks the human KCNQ1 potassium channel; CHO-K1 KCNQ1, FluxOR thallium flux fluorescence; stronger effect = higher value; B-score at 10 µM; actives 1.3% (n = 310,000); AID 2642;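 active means compounds whose thallium flux B-score, printed positive for inhibition, exceeds three library SD while starting fluorescence stays within three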;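 further: channel opened by potassium depolarization with thallium stimulus after 20 min compound exposure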
# KCNK9 inh – blocks the human KCNK9 two-pore domain potassium channel; HEK293 KCNK9, FluxOR thallium flux fluorescence; stronger effect = lower value; actives 1.2% (n = 310,000); B-score at 10 µM; AID 488922; Q9NPC2;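 active means ratio B-score over 3 SD below the library mean, with starting fluorescence within 5 SD of its mean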;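 further: negative B-score means less thallium flux so channel inhibition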
# KCNQ1 act – potentiators or activators of human KCNQ1 potassium channel; P51787; CHO-K1 KCNQ1, thallium flux FluxOR fluorescence; stronger effect = higher value; actives 0.35% (n = 310,000); B-score at 10 µM; AID 2648;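 active means fluorescence ratio B-score, a plate-corrected score, at least three library SD, with initial intensity B-score within 5 SD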
#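 assay system = KCNQ1-transfected CHO-K1 cells | medium = assay buffer with matched DMSO | probe or stimulus = depolarizing K+/Tl+ stimulus, K2SO4 and Tl2SO4 each 12.5 mM in 5x stock | dosing = single dose | incubation = dye 90 min, compound 20 min, room temperature | detection = kinetic FluxOR fluorescence, 10 s baseline plus 110 s post-stimulus | evaluation = ratio B score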
# Numbers without * were called inactive; i = inactive; · = not tested or not shown.
SMILES,hERG rescue,KCNK3 inh,KCC2 mod,KCNQ1 inh,KCNK9 inh,KCNQ1 act
N#CC1=C(N)C(C#N)(C#N)[C@H](c2ccoc2)[C@H]2CN(Cc3ccccc3)CC=C12,-30.0,i,i,i,-8.78*,i
COc1cccc(C(=O)CC(=O)C(=O)Nc2cccc([N+](=O)[O-])c2C)c1,-5.2,i,·,i,i,i
COc1ccc(O)c(CN2CCCC(C(=O)Nc3cccc(-n4cccn4)c3)C2)c1 (centres undefined),-10.5,i,·,i,i,i
CS(=O)(=O)N(CC(=O)Nc1ccccc1Sc1ccccc1)C1CCCCC1,-5.9,i,0.297,i,i,i
Cc1cc(C)cc(NC(=O)C(NCC2CCCO2)c2ccccc2)c1 (centres undefined),-6.5,i,0.886,i,i,i
COc1ccc(/C=N/Nc2cc(C)nc(-n3nc(C)cc3C)n2)cc1,-17.4,i,0.836,i,-6.66*,i
CN(C)CCN(C(=O)c1cccc2ccccc12)c1nc2cc3c(cc2s1)OCO3,-21.4,i,·,6*,i,i
COc1ccc(NC(=O)c2nc[nH]c2C(=O)N2CCN(c3ccccc3)CC2)cc1,5.7*,i,-1.16,i,i,i
Oc1ccc(/C=N/N(c2ccccc2)c2ccccc2)cc1O,-14.7,i,·,6*,i,i
O=C(COC(=O)c1cccc(S(=O)(=O)NCc2ccccc2)c1)Nc1ccccc1OC(F)F,-2.2,i,-0.586,i,i,i
O=C1c2nc3cc(-c4ccco4)[nH]n3c(=O)c2CN1Cc1ccccc1,5.0*,i,-1.87,i,i,i
COC(=O)c1c(C)oc(C)c1S(=O)(=O)NCc1ccc(Cl)cc1Cl,-3.5,i,-0.762,i,-7.51*,i
CC(NC(=O)c1ccncc1)C(C)(C)C (centres undefined),2.6,i,·,i,i,41*
CCCC(=O)Nc1sc2c(c1C(=O)OCC)CC(C)(C)OC2,-14.4,i,·,i,i,i
O=C(NC(=S)Nc1ccc(CN2CCOCC2)cc1)c1ccc(-c2cccc(Cl)c2)o1,-2.5,i,-0.236,i,i,20*
CCC(C)N1CCN(C(=O)c2cc(OC)cc(OC)c2)CC1 (centres undefined),5.2*,i,·,i,i,i
C[C@H](CO)N1C[C@H](C)[C@@H](CN(C)C(=O)Nc2ccc3c(c2)OCO3)Oc2c(NC(=O)c3ccncc3)cccc2C1=O,·,i,·,·,·,·
O=C(NCCCN1CCN(c2ccc(F)cc2)CC1)NC12CC3CC(CC(C3)C1)C2,-16.2,i,·,i,i,i
O=C(OCC(=O)c1ccc(Cl)cc1Cl)c1cnccn1,-7.4,i,·,i,i,i
O=Nc1ccc(O)c2ncccc12,-14.6,i,0.331,i,i,i
COC(=O)Nc1nn(-c2ccc(OC)cc2)c(=O)c(C#N)c1C,5.5*,i,·,i,i,i
Cc1ccc(C)c(N(C)C(=O)c2coc(=O)c3ccccc23)c1,-4.5,i,·,i,i,i
Cc1ccc(S(=O)(=O)CCc2nc3ccccc3n2CCC#N)cc1,-10.3,i,1.23,i,i,i
CC(CCc1ccc(O)cc1)NC(c1ccccc1)c1ccc(Cl)cc1 (centres undefined),-23.5,i,·,12*,i,i
COc1ccc(C(=O)n2nc(C)cc2C)cc1OC,-4.7,i,0.214,i,i,i
SMILES,hERG rescue,KCNK3 inh,KCC2 mod,KCNQ1 inh,KCNK9 inh,KCNQ1 act
O=C(NCc1ccc2c(c1)OCO2)c1ccc(CSCc2cccc(Cl)c2)o1,-13.7,i,0.108,i,-7.49*,i
COc1ccc(NC(=O)c2cccc(S(=O)(=O)N3CCOCC3)c2)cn1,-4.0,i,·,i,-6.92*,i
S=c1nc(C2CCCCC2)[nH]c2ccccc12,10.4*,i,86.1*,i,i,22*
COC(=O)CNC(c1ccccc1Cl)c1cc(Br)ccc1NS(=O)(=O)c1ccc(C)cc1 (centres undefined),-13.2,i,0.139,i,-6.82*,i
CC1(C)CC(NC(=S)NC2CC2)CC(C)(C)N1,7.0*,i,0.16,i,i,i
CC(=O)Nc1cccc(-c2nnc3c4ccccc4c(C)nn23)c1,51.6*,·,·,i,i,i
O=C(O)c1sc2cccc(Cl)c2c1Cl,-2.6,i,-2.02,i,i,i
COc1ccc(-c2oc3cccnc3c2C#CC2(O)CCCCC2)cc1,-4.8,i,·,6*,i,i
CC(C)Cn1c(N)c(C(=O)COC(=O)c2cnc(Cl)c(Cl)c2)c(=O)n(C)c1=O,-6.6,i,-0.901,6*,i,i
COc1ccc(NC(=O)c2ccccc2-c2ccc(C(F)(F)F)cc2)cc1S(=O)(=O)N1CCOCC1,-10.3,i,0.0385,i,i,i
COC(=O)Nc1nn(-c2ccc(C)cc2)c(=O)c(C#N)c1C,-10.3,i,·,i,i,i
C/C(=N\NC(=O)c1ccccc1)c1ccccc1F,-1.6,i,0.966,i,i,i
CCN(CC)C(=S)NC(=O)c1ccc(Cl)cc1Cl,13.1*,i,11.7*,i,i,17*
C=CCN(CC=C)S(=O)(=O)c1ccc(NC(=S)NC(=O)c2ccc(-c3ccccc3)cc2)cc1,-4.6,i,0.285,i,i,i
CCCCOc1ccc(C2C3CN(C(=O)OCC)CC=C3C(C#N)=C(N)C2(C#N)C#N)cc1OC (centres undefined),-12.1,i,0.787,i,i,i
S=C(Nc1ccc(Cl)cc1)c1nc2ccccc2[nH]1,-10.1,i,29.6*,i,i,i
C/C(=N/Oc1nc(C)cc(C)n1)c1ccccc1,0.9,i,0.107,i,i,i
CCOC(=O)c1sc(NC(=O)c2cc(-c3ccccc3C)nc3ccccc23)c(C#N)c1C,-27.8,i,-4.64,10*,i,i
C/C(=C/CCC(C)C1CCC2(C)C3CCC4C(C)(C)C(=O)CCC4(C)C3=CCC12C)C(=O)O (centres undefined),9.5*,·,1.59,i,i,29*
COc1ccc(/C=C/C(=O)NCCc2c[nH]c3ccccc23)cc1OC,-2.9,i,·,i,i,i
